{"source": "paper PMC9320808", "about": "(Chemmedchem, 2022)", "key": {"PD‐1/PD−L1": {"molecular_target": "PD‐1/PD−L1 (Homo sapiens, UniProt Q9NZQ7)", "sequence (Q9NZQ7 19-238 limits assumed)": "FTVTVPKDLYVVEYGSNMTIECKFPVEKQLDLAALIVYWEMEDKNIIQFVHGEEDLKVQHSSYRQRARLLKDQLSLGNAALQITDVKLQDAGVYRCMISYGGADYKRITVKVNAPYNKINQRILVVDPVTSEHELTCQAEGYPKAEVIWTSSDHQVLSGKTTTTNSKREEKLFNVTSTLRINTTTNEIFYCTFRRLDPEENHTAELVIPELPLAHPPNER", "assay": "Homogenous time-resolved fluorescence", "format": "binding", "conditions": "read-out: Measured IC50; HTRF PD-1/PD-L1 assay; mean±SD, n=2–3 in triplicate", "how_it_was_run": "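Competitive TR-FRET (HTRF) kit assay: PD-L1-6His-tag and PD-1-Ig, detected by anti-human IgG-Eu³⁺ cryptate and anti-6HIS-XL665 antibody. Test compounds plated per the kit instructions. Signal read on a multimode plate reader, and IC50 derived from the inhibition of PD-1/PD-L1 binding.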"}, "PD−L1": {"test_system": "PD−L1", "conditions": "cited from earlier work"}}, "note": "Read-outs that look alike come from different tables or passages of the source.", "data": [{"substance": "Atezolizumab: therapeutic antibody targeting PD−L1", "values": [{"measurement": "IC50", "setting": "PD‐1/PD−L1", "result": "2.25 ± 0.36", "unit": "nM"}, {"measurement": "IC50", "setting": "PD−L1; read-out: Reported IC50, literature value", "result": 3.83, "unit": "nM"}]}, {"substance": "Cyclo(AcPhe−^mPhe−^mNle−^mGly−Asp−Val−^mPhe−Tyr−^mGly−Trp−Tyr−Leu−Cys)‐Gly−NH2 [BMS71]", "values": [{"measurement": "IC50", "setting": "PD−L1; read-out: reported IC50, reported value for BMS71", "result": 7, "unit": "nM"}]}]}
